Assay outcomes (PubChem BioAssay)
TRPC4 block = inhibitors of mouse TRPC4 channel; Q9QUQ5; HEK293 TRPC4beta/mu-opioid, DAMGO-evoked Fluo4 calcium flux; stronger effect = lower value; B-score at 10 µM; 0.39% of 300,000 active; AID 2247;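 active = B-score over 3 SD under the library average, no early fluorescence shift, positive overall ratio signal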
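Signal: kinetic Fluo4 fluorescence imaging of calcium influx. Material: stable TRPC4beta/mu-opioid receptor HEK293 cells. Probe or stimulus: DAMGO in two steps, submaximal then maximal.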
TRPC4 act = activators of mouse TRPC4 channel. Q9QUQ5. HEK293 TRPC4beta/mu-opioid, Fluo4 calcium fluorescence; stronger effect = higher value. B-score at 10 µM. 0.49% of 310,000 active;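 active = B-score above 5 SD of library B-scores, and initial fluorescence ratio not above library mean plus 5 SD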;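 also: positive B-score marks a calcium rise read as TRPC4 activation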
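System: HEK293 cells stably co-expressing mouse TRPC4beta and mu-opioid receptor; Schedule: Fluo4 dye loading 45 min at room temperature, 110 s recording; Detection: Fluo4 fluorescence, kinetic; Evaluation: B-scored integrated calcium fluorescence ratio; Controls: buffer (low) and maximal DAMGO (high).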
TRPC6 inh = blocks the mouse TRPC6 cation channel; B-score at 10 µM; Q61143; HEK293-TRPC6, membrane potential dye, ACh-evoked depolarization; stronger effect = lower value; 1.1% of 310,000 active;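 active = B-score under library mean minus 3 SD, initial fluorescence not abnormally high, positive integrated signal ratio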;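 also: B-score derived from integrated fluorescence ratio over the kinetic read; more negative B-score means stronger inhibition of depolarization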
TRPC6 act = mouse TRPC6 channel activation. Q61143. HEK293-TRPC6 membrane potential dye fluorescence; stronger effect = higher value. B-score at 10 µM. 0.13% of 310,000 active;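 active = B-score of the integrated fluorescence ratio above library mean plus 3 SD, and starting fluorescence ratio within library mean plus 5 SD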;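 also: higher score means more depolarization so channel activation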
TRPC4 PAM = TRPC4 (mouse) allosteric potentiation | HEK293 TRPC4beta/mu-opioid, DAMGO EC20, Fluo-4 Ca2+ flux; stronger effect = higher value | 0.42% of 310,000 active | Q9QUQ5 | B-score at 10 µM;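 active = B-score of calcium response area above 5 SD of library B-scores, with initial fluorescence ratio within 5 SD of library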;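 also: B-score of integrated fluorescence ratio over time as area under calcium response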
Numbers without * were called inactive; i = inactive; . = no result given. Most compounds without a hit are left out; they make up all but 2.3% or so of the library.

SMILES	TRPC4 block	TRPC4 act	TRPC6 inh	TRPC6 act	TRPC4 PAM
CCCCC(c1nnnn1CC1CCCO1)N1CCN(c2nc3ccccc3s2)CC1 (stereo not drawn)	i	88*	i	i	i
CCc1cccc(CC)c1NC(=S)NCC(c1cccnc1)N(C)C (stereo not drawn)	i	79*	i	i	i
COc1ccc(/C=C2\SC(=S)N(N3C(=O)CCC3=O)C2=O)cc1O	i	i	i	i	144*
CN(C)C(CNC(=O)CCc1nc2sc3c(c2c(=O)[nH]1)CCCC3)c1ccccc1 (stereo not drawn)	i	i	i	i	i
Clc1cc(Cl)cc(C2=NC(Cc3ccccc3)CO2)c1 (stereo not drawn)	i	132*	i	i	i
CCC(c1nnnn1CCc1ccccc1)N(Cc1ccco1)Cc1cc2cccc(C)c2[nH]c1=O (stereo not drawn)	i	i	i	i	11*
Cc1ccccc1-c1nc(CS(=O)(=O)CC(=O)NCCCN2CC(C)CC(C)C2)c(C)o1 (stereo not drawn)	i	66*	i	i	i
Cc1ccnc(NC(=O)Cn2cc([N+](=O)[O-])cn2)c1	-8*	i	i	i	i
CCOC(=O)C1(Cc2ccccc2)CCN(Cc2cnn(C(C)C)c2)CC1	i	55*	i	i	i
COc1ccc(C(O)(C2CCCCC2)C(CN2CCOCC2)c2ccccc2)cc1 (stereo not drawn)	i	i	i	i	14*
CCCCNc1c(-c2ccc(SC(C)CC)c(OC)c2)nc2ccc(C)cn12 (stereo not drawn)	-6*	i	i	i	i
Cc1ccc(Sc2ccc(CO)cc2[N+](=O)[O-])cc1	-7*	i	i	i	i
Cc1ccc(CN2CCN(/N=C/c3ccc(Cl)c([N+](=O)[O-])c3)CC2)cc1	i	i	i	i	i
COc1ccc(-c2nc(CN3CCC(C(=O)NC4CCCC4)CC3)c(C)o2)cc1OC	i	101*	i	i	i
CC1(c2ccc(Cl)cc2Cl)OCC(Cn2ccnc2)O1 (stereo not drawn)	i	105*	i	i	i
CCOC(=O)c1cnc2c(OC)cccc2c1N1CCN(c2ccccc2OC)CC1	i	i	i	i	i
OCCN1CCN(c2nc(-c3ccccc3)c3cc(Cl)ccc3n2)CC1	i	i	i	i	i
COc1ccc(CNCCC(c2ccccc2)C2CCOC(C)(C)C2)cc1 (stereo not drawn)	i	60*	i	i	i
S=C(NCc1ccccc1)N1CCc2ccccc2C1	.	i	i	i	i
COc1ccc(CN(C)C(=O)c2ccc(NC(=O)CC3SC(N4CCCC4)=NC3=O)cc2)c(OC)c1OC (stereo not drawn)	i	i	i	i	i
O=[N+]([O-])c1ccccc1NC1CCN(Cc2ccccc2)CC1	i	i	i	i	i
CC(C)(CC(=O)O)CC(=O)Nc1ccc2c(c1)ncn2CCc1ccccc1	i	i	i	i	i
O=C(CSc1nnc(CNC(=O)c2cccc(C(F)(F)F)c2)o1)NC1CCCCC1	i	i	i	i	i
CCN(CCO)Cc1csc2ccc(Br)cc12	i	i	i	i	18*
COC(=O)c1sccc1NC(=O)CSCCc1ccccn1	i	i	i	i	i
SMILES	TRPC4 block	TRPC4 act	TRPC6 inh	TRPC6 act	TRPC4 PAM
Cc1cc(OCC(=O)NC(C)C)cc(C)c1Br	i	i	i	i	i
CCc1cc(=O)oc2cc(C)cc(OCC(=O)NCCCn3ccnc3)c12	i	i	i	i	i
C=CCc1cc(Cl)ccc1OCCn1ccnc1	i	116*	i	i	14*
COc1ccc(/C=C\c2cc(OC)c(OC)cc2CC[N+](C)(C)C)cc1OC	i	i	-7.7*	i	i
CCCCN(CC)CCNC(=O)CCC(=O)Nc1ccc2nc(N3CCN(C)CC3)cc(C)c2c1	i	118*	i	i	i
CC[n+]1c(/C=C/c2ccc(N(C)C)cc2)ccc2ccccc21	i	i	i	i	i
Cc1cccc(OCC(=O)Nc2ccc(C(=O)Nc3ccccc3C(=O)O)cc2)c1C	i	i	i	i	i
COC(=O)c1ccc(NC(=O)CCN2CCN(Cc3ccccc3)CC2)cc1	i	i	i	i	27*
Cc1cccc(CN(C)CCc2ccccn2)c1	i	i	i	i	i
CCn1c(N2CCN(C(=S)NC)CC2)nc2ccccc21	i	68*	i	i	i
